Source: ChEMBL document CHEMBL5696442, “Discovery of type II inhibitors of TGFβ-activated kinase 1 (TAK1) and mitogen-activated protein kinase kinase kinase kinase 2 (MAP4K2)” (J Med Chem, 2015)

Assays:
[1] = Cmax in Swiss albino mouse at 10 mg/kg, po measured upto 24 hrs by LC/MS/MS analysis; format: ADME, organism-based; conditions: in vivo
[2] = molecular target: Mitogen-activated protein kinase 9 (Homo sapiens, UniProt P45984); assay: Inhibition of JNK2 Lys2 labeling site in human A-375 cells at 0.05 uM by KiNativ Profiling analysis relative to control; format: cell-based
[3] = molecular target: Serine/threonine-protein kinase tousled-like 2 (Homo sapiens) (UniProt Q86UE8); assay: Inhibition of TLK2 Lys1 labeling site in human A-375 cells at 5 uM by KiNativ Profiling analysis relative to control; format: cell-based
[4] = molecular target: Cyclin-dependent kinase 18 (Homo sapiens) (UniProt Q07002); assay: Inhibition of PCTAIRE3 Lys1 labeling site harbouring SKLTENLVALKEIRLEHEEGAPCTAIR in human A-375 cells at 0.5 uM by KiNativ Profiling analysis relative to control; format: cell-based
Procedure, shortened: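 Live A375 melanoma cells were treated with compound at 5 or 0.5 μM, then lysed. Lysates were labeled with a lysine-reactive ATP or ADP-biotin probe. Read-out was the compound's protection of kinase labeling sites from probe labeling (KiNativ).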

[5] = molecular target: T1, Serine/threonine-protein kinase TAO2 (Homo sapiens) (UniProt Q9UL54); assay: Inhibition of TAO2 Lys2 labeling site in human A-375 cells at 0.5 uM by KiNativ Profiling analysis relative to control; format: cell-based
T1 sequence (whole entry): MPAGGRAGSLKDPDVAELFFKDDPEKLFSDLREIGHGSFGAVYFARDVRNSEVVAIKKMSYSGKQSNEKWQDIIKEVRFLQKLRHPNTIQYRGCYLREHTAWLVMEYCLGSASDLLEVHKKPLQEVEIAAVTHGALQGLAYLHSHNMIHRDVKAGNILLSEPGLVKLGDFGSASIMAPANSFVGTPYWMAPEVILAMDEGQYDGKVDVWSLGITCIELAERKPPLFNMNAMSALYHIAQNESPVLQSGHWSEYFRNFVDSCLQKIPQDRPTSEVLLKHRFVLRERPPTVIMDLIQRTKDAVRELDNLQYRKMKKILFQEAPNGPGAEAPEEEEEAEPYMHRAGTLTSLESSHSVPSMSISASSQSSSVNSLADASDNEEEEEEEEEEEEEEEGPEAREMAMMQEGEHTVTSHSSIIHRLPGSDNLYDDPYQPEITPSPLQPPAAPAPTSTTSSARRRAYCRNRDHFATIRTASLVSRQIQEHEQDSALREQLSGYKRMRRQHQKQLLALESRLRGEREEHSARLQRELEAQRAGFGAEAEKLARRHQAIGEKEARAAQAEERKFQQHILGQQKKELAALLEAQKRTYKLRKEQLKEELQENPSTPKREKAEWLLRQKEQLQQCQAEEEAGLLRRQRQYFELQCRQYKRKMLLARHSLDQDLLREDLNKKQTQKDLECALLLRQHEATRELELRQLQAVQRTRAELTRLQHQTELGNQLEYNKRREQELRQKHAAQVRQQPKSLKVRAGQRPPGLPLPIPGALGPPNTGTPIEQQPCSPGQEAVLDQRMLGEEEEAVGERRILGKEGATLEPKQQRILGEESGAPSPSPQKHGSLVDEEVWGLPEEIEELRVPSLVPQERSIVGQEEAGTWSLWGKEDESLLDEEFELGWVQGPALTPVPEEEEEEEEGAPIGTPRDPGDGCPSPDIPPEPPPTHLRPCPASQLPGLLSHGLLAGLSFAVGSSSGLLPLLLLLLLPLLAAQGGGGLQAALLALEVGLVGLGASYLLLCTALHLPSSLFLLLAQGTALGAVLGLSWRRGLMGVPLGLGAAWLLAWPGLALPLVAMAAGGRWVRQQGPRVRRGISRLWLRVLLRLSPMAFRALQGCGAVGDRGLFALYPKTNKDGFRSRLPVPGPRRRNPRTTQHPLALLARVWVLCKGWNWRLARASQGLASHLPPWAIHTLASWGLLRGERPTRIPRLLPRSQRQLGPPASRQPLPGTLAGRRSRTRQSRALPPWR

[6] = molecular target: Cyclin-dependent kinase 4 (Homo sapiens) (UniProt P11802); assay: Inhibition of CDK4 Lys2 labeling site in human A-375 cells at 5 uM by KiNativ Profiling analysis relative to control; format: cell-based
Procedure, shortened: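 Live A375 melanoma cells were treated with compound at 5 or 0.5 μM. The cells were then lysed, and the lysates were labeled with a lysine-reactive ATP or ADP-biotin acyl probe (KiNativ). Inhibition is the compound's protection of each kinase labeling-site peptide from probe labeling, relative to untreated control.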

[7] = molecular target: T2, Mitogen-activated protein kinase 13 (Homo sapiens) (UniProt O15264); assay: Inhibition of p38 delta Lys2 labeling site in human A-375 cells at 0.05 uM by KiNativ Profiling analysis relative to control; format: cell-based
T2 sequence (whole entry): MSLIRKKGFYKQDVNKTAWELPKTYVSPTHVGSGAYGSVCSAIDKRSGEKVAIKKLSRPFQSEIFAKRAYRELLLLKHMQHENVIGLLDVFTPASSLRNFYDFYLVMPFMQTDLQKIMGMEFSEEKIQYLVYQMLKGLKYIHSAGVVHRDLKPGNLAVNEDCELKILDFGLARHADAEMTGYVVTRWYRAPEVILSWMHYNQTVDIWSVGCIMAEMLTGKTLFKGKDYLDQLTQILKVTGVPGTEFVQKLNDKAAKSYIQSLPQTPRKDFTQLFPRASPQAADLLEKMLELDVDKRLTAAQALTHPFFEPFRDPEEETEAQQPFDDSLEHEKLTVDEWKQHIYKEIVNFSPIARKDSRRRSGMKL

[8] = molecular target: Serine/threonine-protein kinase WNK3 (Homo sapiens) (UniProt Q9BYP7); assay: Inhibition of Wnk3 Lys2 labeling site in human A-375 cells at 0.5 uM by KiNativ Profiling analysis relative to control; format: cell-based
[9] = molecular target: T3, Phosphatidylinositol 5-phosphate 4-kinase type-2 gamma (Homo sapiens) (UniProt Q8TBX8); assay: Inhibition of PIP4K2C ATP labeling site harbouring VKELPTLKDMDFLNK in human A-375 cells at 0.05 uM by KiNativ Profiling analysis relative to control; format: cell-based
T3 sequence (whole entry): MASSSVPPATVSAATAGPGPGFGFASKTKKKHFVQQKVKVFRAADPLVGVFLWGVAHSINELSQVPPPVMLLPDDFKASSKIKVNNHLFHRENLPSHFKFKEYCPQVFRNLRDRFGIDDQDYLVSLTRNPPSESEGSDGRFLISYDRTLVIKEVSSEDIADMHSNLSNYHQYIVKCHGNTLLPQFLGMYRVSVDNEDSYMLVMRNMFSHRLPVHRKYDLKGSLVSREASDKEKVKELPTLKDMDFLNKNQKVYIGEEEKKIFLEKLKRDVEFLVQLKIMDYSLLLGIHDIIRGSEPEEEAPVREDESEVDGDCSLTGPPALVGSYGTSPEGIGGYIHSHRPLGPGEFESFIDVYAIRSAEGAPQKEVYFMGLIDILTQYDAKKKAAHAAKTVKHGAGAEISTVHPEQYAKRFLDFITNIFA

[10] = molecular target: Serine/threonine-protein kinase MRCK beta (Homo sapiens) (UniProt Q9Y5S2); assay: Inhibition of MRCKb in human A-375 cells at 0.05 uM by KiNativ Profiling analysis relative to control; format: cell-based
Serine/threonine-protein kinase MRCK beta (Homo sapiens), sequence (Q9Y5S2 whole entry): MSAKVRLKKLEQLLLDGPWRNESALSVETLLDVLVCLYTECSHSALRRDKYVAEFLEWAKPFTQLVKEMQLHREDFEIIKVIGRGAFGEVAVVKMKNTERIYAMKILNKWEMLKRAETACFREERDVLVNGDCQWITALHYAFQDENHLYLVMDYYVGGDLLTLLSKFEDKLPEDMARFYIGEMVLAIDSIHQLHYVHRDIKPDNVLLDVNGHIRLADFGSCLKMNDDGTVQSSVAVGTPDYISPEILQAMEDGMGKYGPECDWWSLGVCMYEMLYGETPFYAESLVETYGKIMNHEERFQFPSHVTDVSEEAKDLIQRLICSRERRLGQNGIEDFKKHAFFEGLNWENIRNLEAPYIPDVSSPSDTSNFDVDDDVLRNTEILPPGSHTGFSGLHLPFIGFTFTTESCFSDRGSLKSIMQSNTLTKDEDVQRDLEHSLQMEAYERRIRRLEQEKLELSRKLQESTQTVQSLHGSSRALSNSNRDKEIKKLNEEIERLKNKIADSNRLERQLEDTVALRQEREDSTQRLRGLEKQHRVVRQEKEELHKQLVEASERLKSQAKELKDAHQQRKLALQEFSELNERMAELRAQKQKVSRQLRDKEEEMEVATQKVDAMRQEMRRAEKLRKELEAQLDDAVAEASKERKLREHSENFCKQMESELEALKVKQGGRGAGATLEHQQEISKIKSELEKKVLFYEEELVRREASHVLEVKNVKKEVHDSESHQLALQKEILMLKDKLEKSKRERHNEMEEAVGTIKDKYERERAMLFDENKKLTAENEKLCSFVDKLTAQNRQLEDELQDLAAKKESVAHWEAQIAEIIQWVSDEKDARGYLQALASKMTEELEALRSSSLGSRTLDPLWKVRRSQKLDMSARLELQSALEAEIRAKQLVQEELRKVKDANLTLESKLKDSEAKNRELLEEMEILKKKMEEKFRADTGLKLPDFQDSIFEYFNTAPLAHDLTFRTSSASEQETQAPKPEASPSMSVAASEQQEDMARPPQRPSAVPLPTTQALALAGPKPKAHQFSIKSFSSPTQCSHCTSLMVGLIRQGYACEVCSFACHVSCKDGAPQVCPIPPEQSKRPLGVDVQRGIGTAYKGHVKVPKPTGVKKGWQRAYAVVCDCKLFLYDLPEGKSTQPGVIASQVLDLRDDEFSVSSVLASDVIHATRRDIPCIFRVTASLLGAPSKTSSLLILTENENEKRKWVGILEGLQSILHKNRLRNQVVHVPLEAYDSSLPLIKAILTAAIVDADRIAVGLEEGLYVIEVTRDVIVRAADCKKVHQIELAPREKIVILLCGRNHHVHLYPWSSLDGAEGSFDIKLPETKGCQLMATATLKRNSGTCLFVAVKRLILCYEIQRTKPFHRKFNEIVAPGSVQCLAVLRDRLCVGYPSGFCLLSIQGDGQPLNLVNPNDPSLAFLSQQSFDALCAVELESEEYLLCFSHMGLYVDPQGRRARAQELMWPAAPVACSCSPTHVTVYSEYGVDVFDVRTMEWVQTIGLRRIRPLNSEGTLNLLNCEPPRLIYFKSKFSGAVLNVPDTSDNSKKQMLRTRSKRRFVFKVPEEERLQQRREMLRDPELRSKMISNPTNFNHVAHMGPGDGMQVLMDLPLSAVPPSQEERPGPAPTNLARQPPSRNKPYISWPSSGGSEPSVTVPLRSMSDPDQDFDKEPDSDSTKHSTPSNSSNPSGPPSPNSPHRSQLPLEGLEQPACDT

Cyclin-dependent kinase 18 (Homo sapiens), sequence (Q07002 whole entry): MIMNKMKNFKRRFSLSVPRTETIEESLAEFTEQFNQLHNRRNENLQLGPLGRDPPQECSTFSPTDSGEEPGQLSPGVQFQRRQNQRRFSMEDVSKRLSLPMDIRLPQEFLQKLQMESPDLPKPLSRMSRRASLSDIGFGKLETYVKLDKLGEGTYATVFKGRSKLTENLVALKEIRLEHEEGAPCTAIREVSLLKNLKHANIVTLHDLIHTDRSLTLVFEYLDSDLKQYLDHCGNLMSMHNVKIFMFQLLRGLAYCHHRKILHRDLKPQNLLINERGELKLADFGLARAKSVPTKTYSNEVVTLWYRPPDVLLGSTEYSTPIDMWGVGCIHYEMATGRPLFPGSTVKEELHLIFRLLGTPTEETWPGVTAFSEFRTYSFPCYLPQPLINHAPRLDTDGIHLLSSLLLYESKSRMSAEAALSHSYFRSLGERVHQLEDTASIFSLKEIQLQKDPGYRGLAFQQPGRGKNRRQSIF
Serine/threonine-protein kinase tousled-like 2 (Homo sapiens), sequence (Q86UE8 whole entry, looked up): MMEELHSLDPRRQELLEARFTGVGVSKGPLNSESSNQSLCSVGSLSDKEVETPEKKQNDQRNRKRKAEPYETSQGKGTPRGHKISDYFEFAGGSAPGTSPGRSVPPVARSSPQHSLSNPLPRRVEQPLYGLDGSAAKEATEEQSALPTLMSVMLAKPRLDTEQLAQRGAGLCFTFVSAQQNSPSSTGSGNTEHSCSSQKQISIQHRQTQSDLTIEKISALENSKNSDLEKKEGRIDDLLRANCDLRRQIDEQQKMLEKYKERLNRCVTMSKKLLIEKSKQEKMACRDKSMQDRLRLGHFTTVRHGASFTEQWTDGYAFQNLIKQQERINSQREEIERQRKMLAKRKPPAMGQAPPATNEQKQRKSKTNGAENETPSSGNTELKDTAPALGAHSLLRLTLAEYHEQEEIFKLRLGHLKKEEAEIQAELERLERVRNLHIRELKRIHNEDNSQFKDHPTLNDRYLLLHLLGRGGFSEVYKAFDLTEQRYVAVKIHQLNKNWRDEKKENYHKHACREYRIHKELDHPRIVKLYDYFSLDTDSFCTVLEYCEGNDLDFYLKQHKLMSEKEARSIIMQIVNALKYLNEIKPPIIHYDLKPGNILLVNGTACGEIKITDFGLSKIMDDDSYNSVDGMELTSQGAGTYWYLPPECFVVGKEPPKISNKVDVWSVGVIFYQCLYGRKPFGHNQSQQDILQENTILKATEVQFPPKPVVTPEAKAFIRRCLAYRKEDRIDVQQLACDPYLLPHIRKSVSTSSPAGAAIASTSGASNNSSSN
Cyclin-dependent kinase 4 (Homo sapiens), sequence (P11802 whole entry): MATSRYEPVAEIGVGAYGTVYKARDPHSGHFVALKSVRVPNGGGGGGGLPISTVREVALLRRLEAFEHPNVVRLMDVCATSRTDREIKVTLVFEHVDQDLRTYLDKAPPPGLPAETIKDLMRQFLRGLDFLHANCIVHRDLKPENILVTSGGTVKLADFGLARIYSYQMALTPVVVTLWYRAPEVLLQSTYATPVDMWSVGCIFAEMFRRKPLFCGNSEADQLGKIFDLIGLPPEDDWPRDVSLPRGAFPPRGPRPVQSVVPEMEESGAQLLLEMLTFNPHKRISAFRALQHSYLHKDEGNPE
Serine/threonine-protein kinase WNK3 (Homo sapiens), sequence (Q9BYP7 whole entry): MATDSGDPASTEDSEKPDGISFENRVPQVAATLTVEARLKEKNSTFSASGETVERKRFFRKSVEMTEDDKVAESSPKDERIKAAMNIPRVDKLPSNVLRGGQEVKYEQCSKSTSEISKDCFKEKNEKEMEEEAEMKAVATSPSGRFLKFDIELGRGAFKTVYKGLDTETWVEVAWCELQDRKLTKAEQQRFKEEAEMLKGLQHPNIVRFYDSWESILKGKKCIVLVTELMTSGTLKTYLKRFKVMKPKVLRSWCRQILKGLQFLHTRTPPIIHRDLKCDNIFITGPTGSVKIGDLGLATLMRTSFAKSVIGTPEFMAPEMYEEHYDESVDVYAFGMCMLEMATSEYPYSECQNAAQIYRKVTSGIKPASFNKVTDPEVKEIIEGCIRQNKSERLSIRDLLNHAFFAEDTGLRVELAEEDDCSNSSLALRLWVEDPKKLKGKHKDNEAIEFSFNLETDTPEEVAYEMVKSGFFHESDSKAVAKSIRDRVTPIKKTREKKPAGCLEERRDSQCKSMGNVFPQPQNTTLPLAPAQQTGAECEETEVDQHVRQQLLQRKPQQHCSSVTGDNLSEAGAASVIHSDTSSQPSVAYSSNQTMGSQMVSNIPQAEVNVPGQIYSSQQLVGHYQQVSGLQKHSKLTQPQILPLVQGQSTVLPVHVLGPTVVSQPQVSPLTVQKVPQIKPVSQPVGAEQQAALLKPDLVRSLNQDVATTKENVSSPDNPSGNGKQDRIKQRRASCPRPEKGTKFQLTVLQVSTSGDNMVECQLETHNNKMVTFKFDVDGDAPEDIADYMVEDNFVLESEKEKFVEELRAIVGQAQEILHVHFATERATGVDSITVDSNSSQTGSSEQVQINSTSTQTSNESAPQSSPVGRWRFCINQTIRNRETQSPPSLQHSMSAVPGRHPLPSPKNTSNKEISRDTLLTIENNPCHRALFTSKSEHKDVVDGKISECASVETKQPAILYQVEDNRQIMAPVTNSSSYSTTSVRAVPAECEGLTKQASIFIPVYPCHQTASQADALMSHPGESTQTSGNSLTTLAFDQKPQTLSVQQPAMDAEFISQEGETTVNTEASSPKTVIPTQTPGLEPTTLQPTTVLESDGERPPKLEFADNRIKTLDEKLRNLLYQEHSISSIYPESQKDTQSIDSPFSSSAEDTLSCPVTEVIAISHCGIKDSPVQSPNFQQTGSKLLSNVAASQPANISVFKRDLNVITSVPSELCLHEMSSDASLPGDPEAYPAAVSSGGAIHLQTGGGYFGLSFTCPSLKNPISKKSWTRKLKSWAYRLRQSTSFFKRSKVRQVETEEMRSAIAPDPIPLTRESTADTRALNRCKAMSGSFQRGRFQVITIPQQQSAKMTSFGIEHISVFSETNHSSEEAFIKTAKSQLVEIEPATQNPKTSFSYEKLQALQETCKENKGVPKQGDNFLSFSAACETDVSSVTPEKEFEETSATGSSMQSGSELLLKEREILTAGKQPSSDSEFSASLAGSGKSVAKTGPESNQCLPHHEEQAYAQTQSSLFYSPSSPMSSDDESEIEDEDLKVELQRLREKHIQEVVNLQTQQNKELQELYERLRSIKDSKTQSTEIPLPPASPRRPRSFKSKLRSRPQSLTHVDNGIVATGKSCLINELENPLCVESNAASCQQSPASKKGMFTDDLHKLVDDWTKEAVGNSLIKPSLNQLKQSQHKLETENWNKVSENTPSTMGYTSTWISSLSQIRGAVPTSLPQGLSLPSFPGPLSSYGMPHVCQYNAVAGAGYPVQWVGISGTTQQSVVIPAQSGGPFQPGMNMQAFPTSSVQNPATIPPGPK

Q: Which Cmax [1] does the source give for `CCN1CCN(Cc2ccc(NC(=O)c3ccc(C)c(Oc4ccnc5[nH]ccc45)c3)cc2C(F)(F)F)CC1` here?
A: The Cmax was 316 ng/mL.

Q: And the inhibition [2]?
A: Its inhibition is 50.3%.

Q: What about the inhibition [3] of the same molecule?
A: The inhibition was 17.7%.

Q: And the inhibition [4]?
A: The inhibition was 6.9%.

Q: And the inhibition [5]?
A: The inhibition was 42.8%.

Q: And the inhibition [6]?
A: The inhibition was 2.9%.

Q: What about the inhibition [7] of the same molecule?
A: Its inhibition is 64.9%.

Q: And the inhibition [8]?
A: Its inhibition is -3%.

Q: And the inhibition [9]?
A: The inhibition was -1.1%.

Q: And the inhibition [10]?
A: Its inhibition is -8.8%.

Q: Which Cmax [1] does the source give for `CCN1CCN(Cc2ccc(NC(=O)c3ccc(C)c(/C=C/c4cnc5[nH]ccc5c4OC)c3)cc2C(F)(F)F)CC1` here?
A: The Cmax was 163 ng/mL.

Q: And the inhibition [2]?
A: Its inhibition is 23.9%.

Q: And the inhibition [3]?
A: The inhibition was 27.5%.

Q: What about the inhibition [4] of the same molecule?
A: The inhibition was 2.4%.

Q: What about the inhibition [5] of the same molecule?
A: The inhibition was 37.1%.

Q: What about the inhibition [6] of the same molecule?
A: Its inhibition is 6.7%.

Q: And the inhibition [7]?
A: Its inhibition is 24.3%.

Q: What about the inhibition [8] of the same molecule?
A: Its inhibition is 7.9%.

Q: And the inhibition [9]?
A: The inhibition was -7.3%.

Q: What about the inhibition [10] of the same molecule?
A: Its inhibition is 12.1%.
